Data as given in ChEMBL document CHEMBL2010788, “Consequences of linker length alteration of the α7 nicotinic acetylcholine receptor (nAChR) agonist, SEN12333” (Bioorg Med Chem Lett, 2012).
The source made the active and inactive calls. No cut-off for these calls is given here.

Key:
[1] = biological target: Neuronal acetylcholine receptor subunit alpha-7 (Rattus norvegicus) (UniProt Q05941); experiment: Agonist activity at wild type rat recombinant alpha7 nAChR expressed in Xenopus oocyte at 100 uM by voltage clamp electrophysiology assay; assay type: functional
[2] = biological target: Neuronal acetylcholine receptor subunit alpha-7 (Rattus norvegicus) (UniProt Q05941); experiment: Antagonist activity at wild type rat recombinant alpha7 nAChR expressed in Xenopus oocyte assessed as inhibition of ACh-gated current at 100 uM by voltage clamp electrophysiology assay; assay type: functional
[3] = biological target: Neuronal acetylcholine receptor; alpha3/beta4 (Rattus norvegicus, UniProt P04757+P12392); experiment: Displacement of [3H]epibatidine from rat alpha3beta4 nAChR expressed in […] cells after 4 hrs by liquid scintillation counting; assay type: cell-based
How it was run: (§1)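 Competition binding against racemic [³H]epibatidine. Receptor source: membrane homogenates of HEK293 cells stably transfected with the rat nAChR subtype (α3β4, α4β2 or α7). Affinity reported as Ki.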

[4] = biological target: T1, Neuronal acetylcholine receptor subunit alpha-7 (Rattus norvegicus, UniProt Q05941); experiment: Displacement of [3H]epibatidine from rat alpha7 nAChR expressed in […] cells after 4 hrs by liquid scintillation counting; assay type: cell-based; how it was run: as §1
[5] = biological target: Neuronal acetylcholine receptor; alpha4/beta2 (Rattus norvegicus, UniProt P09483+P12390); experiment: Displacement of [3H]epibatidine from rat alpha4beta2 nAChR expressed in […] cells after 4 hrs by liquid scintillation counting; assay type: cell-based; how it was run: as §1
[6] = biological target: Neuronal acetylcholine receptor subunit alpha-7 (Rattus norvegicus) (UniProt Q05941); experiment: Partial agonist activity at wild type rat alpha7 nAChR expressed in Xenopus oocyte by voltage clamp electrophysiology assay relative to acetylcholine; assay type: functional
[7] = biological target: T1, Neuronal acetylcholine receptor subunit alpha-7; experiment: Partial agonist activity at wild type rat recombinant alpha7 nAChR expressed in Xenopus oocyte by voltage clamp electrophysiology assay; assay type: functional

Chain of Neuronal acetylcholine receptor; alpha3/beta4 (P04757 whole entry): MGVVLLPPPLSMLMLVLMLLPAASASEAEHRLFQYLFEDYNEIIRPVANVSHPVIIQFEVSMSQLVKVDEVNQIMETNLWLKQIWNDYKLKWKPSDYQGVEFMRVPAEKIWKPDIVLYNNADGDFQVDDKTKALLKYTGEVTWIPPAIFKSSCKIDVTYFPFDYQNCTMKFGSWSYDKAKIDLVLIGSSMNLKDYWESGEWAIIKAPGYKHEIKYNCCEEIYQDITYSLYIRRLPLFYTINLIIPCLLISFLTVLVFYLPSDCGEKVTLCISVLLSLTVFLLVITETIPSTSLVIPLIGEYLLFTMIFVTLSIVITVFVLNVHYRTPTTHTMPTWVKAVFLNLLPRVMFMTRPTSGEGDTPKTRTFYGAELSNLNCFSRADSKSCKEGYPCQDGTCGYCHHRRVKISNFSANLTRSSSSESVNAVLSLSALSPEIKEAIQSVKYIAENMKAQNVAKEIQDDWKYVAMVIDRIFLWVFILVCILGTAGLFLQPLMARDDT
Chain of Neuronal acetylcholine receptor; alpha3/beta4 (P12392 whole entry): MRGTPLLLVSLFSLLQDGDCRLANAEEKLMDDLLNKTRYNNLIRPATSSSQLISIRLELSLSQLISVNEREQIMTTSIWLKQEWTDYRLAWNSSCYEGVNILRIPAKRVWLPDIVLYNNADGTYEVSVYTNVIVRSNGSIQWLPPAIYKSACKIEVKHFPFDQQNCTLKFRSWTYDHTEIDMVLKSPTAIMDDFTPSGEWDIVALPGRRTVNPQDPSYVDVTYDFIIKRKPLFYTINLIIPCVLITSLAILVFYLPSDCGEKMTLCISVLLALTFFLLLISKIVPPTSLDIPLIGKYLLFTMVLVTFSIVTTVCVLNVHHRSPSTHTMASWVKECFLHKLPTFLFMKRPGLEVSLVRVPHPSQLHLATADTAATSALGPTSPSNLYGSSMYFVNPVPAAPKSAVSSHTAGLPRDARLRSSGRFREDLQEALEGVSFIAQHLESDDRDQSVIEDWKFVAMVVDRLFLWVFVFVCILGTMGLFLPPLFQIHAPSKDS
Chain of Neuronal acetylcholine receptor; alpha4/beta2 (P09483 whole entry): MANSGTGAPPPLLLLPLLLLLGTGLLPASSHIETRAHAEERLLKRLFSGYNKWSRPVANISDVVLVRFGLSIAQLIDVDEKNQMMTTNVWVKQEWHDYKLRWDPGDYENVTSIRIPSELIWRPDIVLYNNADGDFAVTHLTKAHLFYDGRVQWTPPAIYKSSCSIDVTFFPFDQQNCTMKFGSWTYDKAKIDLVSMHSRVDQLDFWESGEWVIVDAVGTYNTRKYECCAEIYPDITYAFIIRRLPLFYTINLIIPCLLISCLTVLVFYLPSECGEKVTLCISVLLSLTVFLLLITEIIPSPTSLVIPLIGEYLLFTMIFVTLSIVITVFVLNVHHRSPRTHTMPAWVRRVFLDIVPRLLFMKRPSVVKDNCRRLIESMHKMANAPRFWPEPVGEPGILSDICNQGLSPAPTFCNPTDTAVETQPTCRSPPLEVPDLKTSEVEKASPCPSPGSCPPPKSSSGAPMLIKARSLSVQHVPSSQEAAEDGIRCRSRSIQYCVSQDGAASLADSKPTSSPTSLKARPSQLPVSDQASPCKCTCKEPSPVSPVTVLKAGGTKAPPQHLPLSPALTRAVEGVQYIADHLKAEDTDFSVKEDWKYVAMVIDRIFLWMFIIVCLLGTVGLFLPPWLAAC
Chain of Neuronal acetylcholine receptor; alpha4/beta2 (P12390 whole entry): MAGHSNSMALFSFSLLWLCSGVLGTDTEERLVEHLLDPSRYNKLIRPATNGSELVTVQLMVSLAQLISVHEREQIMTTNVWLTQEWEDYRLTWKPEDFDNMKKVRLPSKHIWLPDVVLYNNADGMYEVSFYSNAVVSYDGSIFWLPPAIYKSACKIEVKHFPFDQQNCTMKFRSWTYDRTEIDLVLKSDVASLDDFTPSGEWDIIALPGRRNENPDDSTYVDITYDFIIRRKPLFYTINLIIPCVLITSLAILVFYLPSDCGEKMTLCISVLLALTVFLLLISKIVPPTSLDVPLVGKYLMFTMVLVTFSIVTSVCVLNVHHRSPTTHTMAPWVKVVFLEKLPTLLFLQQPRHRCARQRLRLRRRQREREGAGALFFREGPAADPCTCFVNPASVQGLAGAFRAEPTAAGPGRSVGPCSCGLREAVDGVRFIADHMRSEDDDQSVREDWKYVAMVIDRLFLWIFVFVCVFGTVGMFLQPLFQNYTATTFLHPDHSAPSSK
Chain of Neuronal acetylcholine receptor subunit alpha-7 (Rattus norvegicus) (Q05941 whole entry): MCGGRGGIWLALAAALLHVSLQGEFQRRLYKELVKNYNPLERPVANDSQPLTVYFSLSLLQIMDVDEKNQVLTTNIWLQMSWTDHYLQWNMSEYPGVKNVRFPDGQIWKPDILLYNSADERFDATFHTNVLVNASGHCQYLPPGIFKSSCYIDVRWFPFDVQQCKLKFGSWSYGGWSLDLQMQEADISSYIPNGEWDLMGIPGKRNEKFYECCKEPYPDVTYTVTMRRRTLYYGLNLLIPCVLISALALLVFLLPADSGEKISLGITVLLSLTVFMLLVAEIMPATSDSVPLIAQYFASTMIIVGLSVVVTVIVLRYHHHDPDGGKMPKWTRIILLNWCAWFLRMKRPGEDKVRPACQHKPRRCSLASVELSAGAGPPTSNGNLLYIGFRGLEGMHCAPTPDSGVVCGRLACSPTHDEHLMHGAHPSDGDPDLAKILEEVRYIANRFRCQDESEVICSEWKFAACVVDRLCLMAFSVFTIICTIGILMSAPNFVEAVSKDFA
T1 sequence (Q05941 whole entry): as above

SMILES | Ki [3] | Ki [4] | Ki [5] | Activity [6] | EC50 [7] | Activity [1] | inhibition [2]
O=C(CCCN1CCOCC1)Nc1ccc(-c2cccnc2)cc1 | > 10 µM | > 10 µM | > 10 µM | – | – | inactive | inactive
O=C(CCCCCN1CCOCC1)Nc1ccc(-c2cccnc2)cc1 | > 10 µM | > 10 µM | > 10 µM | – | – | inactive | inactive
O=C(CN1CCOCC1)Nc1ccc(-c2cccnc2)cc1 | > 10 µM | 3.9 µM | > 10 µM | – | – | inactive | inactive

The next lines start with results.

Ki [3] | Ki [4] | Ki [5] | Activity [6] | EC50 [7] | SMILES | Activity [1] | inhibition [2]
> 10 µM | 0.5 µM | > 10 µM | 11% | 9.5 µM | O=C(CCCCN1CCOCC1)Nc1ccc(-c2cccnc2)cc1 | – | –
> 10 µM | > 10 µM | > 10 µM | – | – | O=C(CCN1CCOCC1)Nc1ccc(-c2cccnc2)cc1 | inactive | inactive
